The EternaBench riboswitch data

Tested on: MS2 coat protein
Assay: apparent Kd, MS2 coat protein; higher = weaker binding; RNA-MaP array; FMN 200 µM where present
Summary of the method: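 Green signal from SNAP-549-labelled MS2 coat protein was normalised to red-channel RNA signal and to the median Fmax of control clusters. The protein was titrated from 0.7 or 1.5 nM, doubling to 3 µM, without and then with constant ligand, over designs transcribed by stalled E. coli RNA polymerase on Illumina sequencing-chip clusters, in 100 mM Tris-HCl pH 7.5, 80 mM KCl, 4 mM MgCl2, BSA, DTT, yeast tRNA and Tween-20. The apparent Kd is the median of filtered per-cluster binding-curve fits.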

[1] = designed as: OFF switch for flavin mononucleotide, no ligand
[2] = ligand present: flavin mononucleotide, designed as: OFF switch for flavin mononucleotide
[3] = designed as: ON switch for flavin mononucleotide, no ligand
[4] = ligand present: flavin mononucleotide, designed as: ON switch for flavin mononucleotide

| Sequence | apparent Kd [1] [nM] | apparent Kd [2] [nM] | apparent Kd [3] [nM] | apparent Kd [4] [nM] |
| --- | --- | --- | --- | --- |
| CUUUCGUGAGGAUAUGAAAAUUCGAUCGUGAGAUCGAGGCUACAGAAGGCACAUGAGGAUCACCCAUGUUCCUC | 31.5 | 320 | – | – |
| GCCAACUCAUGAGGAUAUGGCACCUUAUUGGUGCCAGAAGGCGUGUCUAUUGACAUGAGGAUCACCCAUGUAUUAUAGUUGGCA | – | – | 678 | 105 |
| AGGCGAGUAGGAUAUGCGUUUUUACGGGAAAGCUGGAUGAUACAUGAGGAUCACCCAUGUAGAAGGGCUCUGAA | 20.6 | 16 | – | – |
| GCCAGUUAUGUAGGAUAUGCGAAGCGAGCCUGAGCAGAAGGACAUGAGGAUCACCCAUGUGUUGCGGUUUGAGUACUGAUCGCU | 24.4 | 89.4 | – | – |
| GCAAAAGUCCUGAGGGUAGGAGACAGAAGGGCACCGGGAUCACUCCACAUGAGGAUCACCCAUGUGCAGGAUAUGUCGGCUGAA | 22.3 | 327 | – | – |
| AUCAGAUCUCGACUGUCCAACAUGAGGAUCACCCAUGUCAGAAGAAGGGACUAUUAACUAAUCUGUCAGGAUAUUUUGACGCGG | 10.6 | 49.7 | – | – |
| AUUGUUAAGGUAGGAUAUAGUAAAAUGAUUUAAUUAGAAGGAUCUCACAUGAGGAUCACCCAUGUAAGAGGAUCACCCAUGUAU | 12.9 | 9.73 | – | – |
| GUGUGAUUAAGAGGAUAUAUACAACAUGAGGAUCACCCAUGUACCCGUGUAGUAGAAGGUUUGUUUUUAUAUAAUAUUAUAUUU | – | – | 26.5 | 21.9 |
| AAUUAUUGAUGAGGAUAUUGUGGUGAAACACGACAAGAAGGCAUUAUUCACAUGAGGAUCACCCAUGUGAGCCUGAUGCAUAUA | 14.5 | 13.9 | – | – |
| AGAAGAACAUGAGGAUCACCCAUGUUCCUGCUGCUCCACAGACAGGAUAUGGGUGUCGUCGACAAUCAGAAGGGUUCGCGGAGC | – | – | 34.9 | 27.5 |
| AAUAAACUCACAGGAUAUAGCAUAAGUCGCGUGAACUUACAGGCGACUAUGCUAGAAGGGUGACCACAUGAGGAUCACCCAUGU | – | – | 805 | 158 |
| UGGCUACAUGAGGAUCACCCAUGUCAGGAUAUGCCGUUAAAUUAACAUCAACAUACGGGUAGAAGGGACUGCGU | 28.8 | 29.5 | – | – |
| GACUGCCGAGGAUAUACAUGAGGAUCACCCAUGUGCUUCAGUAUCGAAAGAUGCAUGGGUAGAAGGCGGUAGUC | 391 | 284 | – | – |
| UUAUUAUGUGUAGGAUAUGCAUAUUAUUAUUAUGCAGAAGGACAUGAGGAUCACCCAUGUAUAUUAUUAUUAUAUAUUAUAUAU | 30.9 | 46.2 | – | – |
| CAGCGAAAGUAGAAGGUAUUAAUUAAAUUUAAAUAAGGAUAUACAUGAGGAUCACCCAUGUCCUUCAGCUGGAUAUAUAUUAAU | 39.1 | 29.1 | – | – |
| CGUGUCAUCGAGAAGGCCUCAACAUGAGGAUCACCCAUGUUGUAAUAUGGGAGGAUAUCGAUGAUACAGCUACGUUUCGUAGCG | – | – | 19.1 | 6.07 |
| AGCGAGGUAGGAUAUACAUGAGGAUCACCCAUGUGCUUGCAUGGCGUGGAACGUCGAGGUAGAAGGGCCGCGCC | 24.2 | 35.7 | – | – |
| GCGUAACAUGAGGAUCACCCAUGUGCCCGAGAAUUCGGGCCGAGAAGGGUGACCGGACGUAUGGCACAGGAUAUCGACGUUUUG | – | – | 33.6 | 48.4 |
| UUGGACGGCGUAGGAUAUGUAGGAUAUUCCUACAUGAGGAUCACCCAUGUUGACAUGGAAGAAGGACAGAAGGACGAUGUCCAU | – | – | 303 | 4.94 |
| GCUAAGCGAAUUAAGAUGAAUAGAACAUGAGGAUCACCCAUGUAGGAUAUGCUACACAAAGUGUAGCAGAAGGACAAGCUUAGC | 20.2 | 25.4 | – | – |
| CGACCCUGAACGAAAUCAUGCAGUCAGGAUAUACAUGAGGAUCACCCAUGUGCGUACCAACUCGUGUAGAAGGGACUUUCAGGG | 12.7 | 33.2 | – | – |
| AUUUUAAUGUCAGGAUAUAUUAGUUUAUAUAUAGUAGAAGGGAUAAUUAUACUCAUGUACAUGAGGAUCACCCAUGUUAAAUAA | – | – | 216 | 79.1 |
| GCUCUAUGCGAGAAGGCGUGAAACAUGAGGAUCACCCAUGUCAGAGAUAUGAGGAUAUUGCAUAGAGCAAAAGACGGAAACGUC | – | – | 12.2 | 5.02 |
| GUAGCUACAAUUAUACAUGAGGAUCACCCAUGUUACAUGGGUAAGGAUAUUGAGGUUAUUAUUGUCAAGAAGGUACUAUGCUAC | – | – | 505 | 71.6 |
| GACACUAUGUUUGUCAGAUAGAGAGAGGAUAUGGCUCAUGUGACAUGAGGAUCACCCAUGUAUAAUCAGAAGGCUCGAGUACGA | – | – | 45.9 | 16.3 |
| AAACAUGUCCGAGGAUAUCUGAGAUCAUUUUCAAGAGAAGGCGGACAUGAGGAUCACCCAUGUCUCUCCUCAUCAACUCUAAAU | 5.99 | 36.9 | – | – |
| GUGCGUGGCUAGGAUAUUGUGGGUUUUUGUCAGCGAGAAGGAGCCACAUGAGGAUCACCCAUGUGGUGUUGCUC | 187 | 57.1 | – | – |
| CAUUAAUUCAUUAUAUUAAUUUUACAGGAUAUGUAACAUGAGGAUCACCCAUGUAUUCUAGGUUAACAGAAGGGUAUUACUUGU | 28.6 | 22.9 | – | – |

| Sequence | apparent Kd [1] [nM] | apparent Kd [2] [nM] | apparent Kd [3] [nM] | apparent Kd [4] [nM] |
| --- | --- | --- | --- | --- |
| CCCUCACAUGAGGAUCACCCAUGUCAGGAUAUUCGACGGUAAAUUGGCCGUCUUAAAGGAAGAAGGGACGUAAC | 12.5 | 17.9 | – | – |
| AUUUCGUUAGCAGGAUAUGGACAGGCCUGUCCGUAUUGAGUCAGUAACAUGAGGAUCACCCAUGUCCAGAAGGGCUCGAAGGGA | 11.2 | 12.3 | – | – |
| CAGGAUAGAGGAUAUACAUAGAUACAGAUUCAUGUGAUCCUACAUGAGGAUCACCCAUGUAGAAGGCUAACCUG | 288 | 82.2 | – | – |
| GGUCGUCACAUCUACAUGAGGAUCACCCAUGUCAAAAGACAUGAGGAUAUGCAUCCUAAUUGGAUGCAGAAGGCAUGGACGACC | – | – | 1280 | 66.8 |
| CUAAAUCAUGUAGGAUAUGCGUGGCGAAGCUAUGCAGAAGGACAUGAGGAUCACCCAUGUUUUUCCGUCUGCGUACAGACGGAA | 259 | 260 | – | – |
| CGCUGUUGCGCAGGAUAUGCAUUGGAUUACAAUGCAGAAGGGCGAUUACAUGAGGAUCACCCAUGUGUAGACAGUGAAGAAGAG | – | – | 300 | 37.2 |
| GCCUUAUCCGUCAGGAUAUACAGCUGUUAGUUGUUGUAGAAGGGACAUGAGGAUCACCCAUGUACGUACCAUUG | 19.2 | 22.2 | – | – |
| GAGCUUGAUGAGAAGGGUUACAUGAGGAUCACCCAUGUCGACCUUGGCGUAACAGGAUAUCAUCGGGCUCUGUGCGUUGACCCA | 23.7 | 120 | – | – |
| GCACGGCAUGUAGGAUAUCGAGCGCCGGGCGCUCGAGAAGGACAUGAGGAUCACCCAUGUAUUCUGAGUGACAGAGUGCUGUGC | 19 | 46.8 | – | – |
| AACCUAAAACAGAAGGCCAAAUACAUGAGGAUCACCCAUGUCGAAUCAUGGAGGAUAUGUUGUUAUUUACUCGCAGAUGAGUGC | – | – | 77.6 | 8.18 |
| UCCGUGGCAUCUCGCGCAUGUCUACAUGAGGAUCACCCAUGUCAGGAUAUACGGAAUGUCGUUCCGUAGAAGGGACAAGGGCUG | 243 | 116 | – | – |
| CGUAUGUGAGGAUAUGACAAUGGUAUCUUCGGAUACCAUUGUCAGAAGGUACAUGAGGAUCACCCAUGUAGAUC | 27.1 | 59.9 | – | – |
| UAUAUAUAGUAAGGAUAUGUAAUUAGUUUAUAAACAGAAGGUACUGACAUGAGGAUCACCCAUGUUUUAGUGUGGGCAUGUAGA | 87.7 | 134 | – | – |
| AUCAGCUUGUCAGGAUAUGCGUGUCAACGAAAGUUGACAAUCUUAAUAACAUGAGGAUCACCCAUGUAGAAGGGACGAGCUGAU | 17.1 | 17.9 | – | – |
| GUAGCUAUCGGAGGAUAUUCAUACCGGAAACGGACAUGAGGAUCACCCAUGUGGAGAAAGCCUUAGGAGAAGGCCGAUAGCUAC | – | – | 33 | 8.9 |
| GUCAGCUUGUGAGGAUAUACAACACUGCUUCGGCAGUGUAUUAAGAUCACAUGAGGAUCACCCAUGUAGAAGGCACGAGCUGAU | 14 | 257 | – | – |
| ACCAUUUACUAAUUAUCUAUACAUGAGGAUCACCCAUGUUAUGAGGAUAUCAUCGUGAAACACGAUGAGAAGGUAUAGCAUUCG | 18.1 | 22.1 | – | – |
| GGAUAGCACAGAGGAUAUACGUGCUAGAGAUACUAGCAAAAUUUCCUCACAUGAGGAUCACCCAUGUAGAAGGCUGUCCUAUCG | 4.44 | 5.5 | – | – |
| ACUUCACAUGAGGAUCACCCAUGUCAGGCCGGACUAGGAUAUUAUCAUGCAGCGUAACCGUAAGAAGGAGUUGGAU | – | – | 88.3 | 187 |
| ACUGACAUGAGGAUCACCCAUGUCUUGGAUAGGCCAAAUUCACAGGAUAUGCAUGAGGAAAGAGUGCAGAAGGGUGAUGCAAUG | – | – | 43.6 | 23.9 |
| UGUUAGUAGUGAGGAUAUACAUACACCUUACAUGAGGAUCACCCAUGUUUUAAGAUUGAUAGAUAGUAGAAGGCACAUGAUGAU | – | – | 59 | 23 |
| GGUAGAGAGCAGGAUAUCUUGGGUAAGUAUCGUAGAGAAGGGCUCACAUGAGGAUCACCCAUGUGGUCCAAGAU | 15.5 | 34.2 | – | – |
| CAGCUGAAUGUGAGGAUAUCUAGAGCUUCGGCUCUAGAGAAGGCACAUGAGGAUCACCCAUGUCUCAACAGCUG | 39.2 | 296 | – | – |
| CCUUCACAUGAGGAUCACCCAUGUGAGGAUAUCCUGCGAGGAUCAAAAGAUCCUCGUGGGAGAAGGCACAUGGA | 110 | 180 | – | – |
| GCUUCGGCUGUGAGGAUAUCGGGCCCGAAAGGGCCCGAGAAGGCACAUGAGGAUCACCCAUGUAAGGUUGAAGU | 18.8 | 15.4 | – | – |
| GAUGCACAUGAGAAGGCGAUCAUGAAACAUGAUCGAGGAUAUCAUGUAAACAUGAGGAUCACCCAUGUAUGGGAAAAGUGCAUC | – | – | 119 | 12.1 |
| UUAUGUGGCGUAGGAUAUCAUUAGAUUUGUAAUUUAAUUGUAAUUUCCAUAUGAGAAGGACGUACACAUGAGGAUCACCCAUGU | 90.1 | 32.4 | – | – |
